Experimental data reported in article PMC2647857 (Journal of the American Chemical Society, 2009).
Substitutions are numbered along the chain they refer to. Names and notes keep the numbering of the source. Where two headings read alike, the source gives them in different places.

B1: NP1: recombinant wild-type nitrophorin 1 of Rhodnius prolixus, NO-carrying heme protein, with M0 present (protein, UniProt Q26239 24-207, looked up)
Nitrophorin-1: KCTKNALAQTGFNKDKYFNGDVWYVTDYLDLEPDDVPKRYCAALAAGTASGKLKEALYHYDPKTQDTFYDVSELQEESPGKYTANFKKVEKNGNVKVDVTSGNYYTFTVMYADDSSALIHTCLHKGNKDLGDLYAVLNRNKDTNAGDKVKGAVTAASLKFSDFISTKDNKCEYDNVSLKSLLTK
modifications: N-terminal Met0 retained
B2: NP4: recombinant wild-type nitrophorin 4 of Rhodnius prolixus, native A1 as first residue (protein, UniProt Q94734 22-205, looked up)
Nitrophorin-4: ACTKNAIAQTGFNKDKYFNGDVWYVTDYLDLEPDDVPKRYCAALAAGTASGKLKEALYHYDPKTQDTFYDVSELQVESLGKYTANFKKVDKNGNVKVAVTAGNYYTFTVMYADDSSALIHTCLHKGNKDLGDLYAVLNRNKDAAAGDKVKSAVSAATLEFSKFISTKENNCAYDNDSLKSLLTK
B3: NP4-D30A: site-directed mutant of NP4, D30 replaced by Ala (protein, UniProt Q94734 22-205, looked up, variant D30A)
Nitrophorin-4: B2 Nitrophorin-4 with D30A
B4: NP4-E55Q: site-directed mutant of NP4, buried E55 replaced by Gln (protein, UniProt Q94734 22-205, looked up, variant E55Q)
Nitrophorin-4: B2 Nitrophorin-4 with E55Q

What was measured:
[1] = NO bound, cited from earlier work
[2] = NO binding constant to Fe; set-up: species or system Rhodnius prolixus; conditions: pH 7.5
[3] = ligand-free, cited from earlier work
[4] = Spectroelectrochemical midpoint potential of the NO complex; format: physicochemical, Rhodnius prolixus; conditions: NO bound
In short: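 Spectroelectrochemistry of ~0.05 mM E. coli-expressed protein in 0.1 M sodium phosphate or acetate at pH 5.5, 6.5 and 7.5, 27 ± 1 °C. SNAP supplied NO at a level fully complexing both oxidation states. Ag/AgCl reference ([…] mV vs SHE). Absorbance versus applied potential fit to Nernst equation; pH dependence and mutant−standard differences derived.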

[5] = read-out: Kd for NO dissociation, Fe(III), cited from earlier work
[6] = Spectroelectrochemical midpoint potential, ligand-free; format: physicochemical, Rhodnius prolixus; conditions: ligand-free
[7] = Imidazole binding constant to Fe; set-up: species or system Rhodnius prolixus; conditions: pH 5.5

Molecule	Em,NO ([1]; pH 5.5, 27 °C ref 15) [mV vs. SHE]	Em,NO ([1]; pH 7.5, 27 °C ref 15) [mV vs. SHE]	NO formation constant Kf, Fe(III) form ([2]; listed as M0-containing NP1) [M⁻¹]	Kd ([2]; read-out: NO dissociation constant Kd, Fe(III) form) [nM]	Em ([3]; pH 5.5, 27 °C ref 15) [mV vs. SHE]	Em ([3]; pH 7.5, 27 °C ref 15) [mV vs. SHE]	Em,NO ([4]; pH 6.5, 27 °C) [mV vs. SHE]	Kd ([5]; pH 5.5 ref 19) [nM]	Kd ([5]; pH 7.5 ref 19) [nM]	Em,NO ([4]; pH 7.5, 27 °C) [mV vs. SHE]	ΔEm = Em(mutant)−Em(standard) ([6]; pH 5.5) [mV]	Em ([6]; pH 5.5, 27 °C) [mV vs. SHE]	ΔEm = Em(mutant)−Em(standard) ([6]; pH 7.5) [mV]	Em ([6]; pH 7.5, 27 °C) [mV vs. SHE]	ΔpHΔ(Em,NO) = ΔEm,NO(pH7.5) − ΔEm,NO(pH5.5) [4] [mV]	ΔEm,NO = Em(mutant)−Em(standard) ([4]; pH 5.5) [mV]	Em,NO ([4]; pH 5.5, 27 °C) [mV vs. SHE]	ΔEm,NO = Em(mutant)−Em(standard) ([4]; pH 6.5) [mV]	ΔEm,NO = Em(mutant)−Em(standard) ([4]; pH 7.5) [mV]	increase of imidazole binding constant compared to wild-type [7] [log unit]
B1	154±5	127±4	1e+06	1000	−274±2	−303±4	118±3													
B2	94±5				−259±2	−278±4	44±2	50	120	59±2										
B3							163±4				46±2	−213±1	62±4	−216±2	53±6	87±5	181±2	119±5	139±2	
B4							67±2			126±2	68±3	−191±3	82±4	−196±2	73±6	−6±5	88±1	23±3	67±2	1
